Source: ChEMBL document CHEMBL3739352, “Anticonvulsant activity, crystal structures, and preliminary safety evaluation of N-trans-cinnamoyl derivatives of selected (un)modified aminoalkanols” (Eur J Med Chem, 2016)
The source made the active and inactive calls. The calls are words filed in the database; no cut-off is given here.

Tests used:
[1] = Lipophilicity of the compound using 90% methanol in water at 1 mg/ml by RT-TLC analysis; format: physicochemical; details: buffer
Method in brief: (§1)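 Reversed-phase TLC with a methanol–water mobile phase at the stated methanol content (v/v). Compounds were spotted from 1 mg/mL methanol solutions after 1 h chamber saturation and located under UV light. Rf was measured and RM = log(1/Rf − 1) calculated.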

Salmonella typhimurium [2] = experiment: Mutagenicity in Salmonella typhimurium TA98 assessed as number of revertants at 100 ug/plate by Ames test (reference value: 23 +/- 3); format: toxicity, organism-based; details: salmonella enterica subsp. enterica serovar typhimurium
Mus musculus [3] = experiment: Neurotoxicity in albino Carworth Farms No.1 mouse at 300 mg/kg, ip after 0.5 hrs by rotarod test; format: toxicity, organism-based; details: in vivo
Method in brief: (§2)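 Mice (albino Carworth Farms No.1) were dosed i.p. at 30, 100 or 300 mg/kg in 0.5% methylcellulose. They were tested 0.5 and 4 h later on a 1-inch knurled rod rotating at 6 rpm. Neurotoxicity was scored if a mouse could not stay on the rod for at least 1 min in each of three trials. Results are given as animals toxic/animals tested, with deaths noted.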

Salmonella typhimurium [4] = experiment: Mutagenicity in Salmonella typhimurium TA1535 assessed as assessed as mutagenic index at 4 ug/plate by Ames test; format: toxicity, organism-based; details: salmonella enterica subsp. enterica serovar typhimurium
Method in brief: (§3)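 Ames preincubation test. Strain culture was grown 12 h at 37 °C in nutrient broth, then mixed with compound in DMSO (final 4, 20, 100, 500, 1000 per plate) and buffer in top agar with trace histidine. This was plated on glucose minimal agar for 48 h at 37 °C. Mutagenic index = revertants with compound / DMSO control revertants, from three independent repeats.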

Mus musculus [5] = experiment: Anticonvulsant activity in albino Carworth Farms No.1 mouse assessed as protection against maximal electroshock-induced seizures at 30 mg/kg, ip after 0.5 hrs; format: functional, organism-based
Method in brief: (§4)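 Mouse i.p. screen in Carworth Farms No.1 albino mice at 30, 100 or 300 mg/kg in 0.5% methylcellulose. Testing was at 0.5 and 4 h after injection, by maximal electroshock or by subcutaneous pentetrazol challenge. Scoring was number protected / number used.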

[6] = Lipophilicity of the compound using 75% methanol in water at 1 mg/ml by RT-TLC analysis; format: physicochemical; details: buffer; method in brief: as §1
Mus musculus [7] = experiment: Neurotoxicity in albino Carworth Farms No.1 mouse at 300 mg/kg, ip after 4 hrs by rotarod test; format: toxicity, organism-based; details: in vivo; method in brief: as §2
Salmonella typhimurium [8] = experiment: Mutagenicity in Salmonella typhimurium TA100 assessed as mutagenic index at 100 ug/plate by Ames test; format: toxicity, organism-based; details: salmonella enterica subsp. enterica serovar typhimurium; method in brief: as §3
Mus musculus [9] = experiment: Anticonvulsant activity in albino Carworth Farms No.1 mouse assessed as protection against subcutaneous dosed pentetrazol-induced seizures at 300 mg/kg, ip after 4 hrs; format: functional, organism-based; method in brief: as §4
Salmonella typhimurium [10] = experiment: Mutagenicity in Salmonella typhimurium TA1535 assessed as number of revertants at 20 ug/plate by Ames test (reference value: 10 +/- 3); format: toxicity, organism-based; details: salmonella enterica subsp. enterica serovar typhimurium
[11] = Lipophilicity of the compound at 1 mg/ml by RT-TLC analysis relative to 0% methanol; format: physicochemical; details: methanol/water
Method in brief: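 Reversed-phase TLC used methanol–water mobile phases of 95–65% methanol. Compounds were applied from 1 mg/mL methanol solutions after 1 h chamber saturation, with UV detection. RM = log(1/Rf − 1) was calculated at each methanol level and extrapolated linearly (RM = RM0 + bC) to 0% methanol to give RM0.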

Salmonella typhimurium [12] = experiment: Mutagenicity in Salmonella typhimurium TA100 assessed as mutagenic index at 4 ug/plate by Ames test; format: toxicity, organism-based; details: salmonella enterica subsp. enterica serovar typhimurium; method in brief: as §3
Salmonella typhimurium [13] = experiment: Mutagenicity in Salmonella typhimurium TA1535 assessed as mutagenic index at 1000 ug/plate by Ames test; format: toxicity, organism-based; details: salmonella enterica subsp. enterica serovar typhimurium
Salmonella typhimurium [14] = experiment: Mutagenicity in Salmonella typhimurium TA100 assessed as number of revertants at 4 ug/plate by Ames test (reference value: 77 +/-4); format: toxicity, organism-based; details: salmonella enterica subsp. enterica serovar typhimurium
Method in brief: (§5)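 Salmonella TA100 preincubation Ames assay: overnight-type 12 h broth culture at 37 °C, compound in DMSO at final 4–1000 per plate, top agar with trace histidine, glucose minimal agar, 48 h at 37 °C. Revertant colonies per plate were counted, with a DMSO negative control and a sodium azide positive control. Three independent repetitions were run.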

Mus musculus [15] = experiment: Neurotoxicity in albino Carworth Farms No.1 mouse at 30 mg/kg, ip after 4 hrs by rotarod test; format: toxicity, organism-based; details: in vivo; method in brief: as §2
Mus musculus [16] = experiment: Anticonvulsant activity in albino Carworth Farms No.1 mouse assessed as protection against subcutaneous dosed pentetrazol-induced seizures at 30 mg/kg, ip after 0.5 hrs; format: functional, organism-based; method in brief: as §4
Salmonella typhimurium [17] = experiment: Mutagenicity in Salmonella typhimurium TA98 assessed as number of revertants at 1000 ug/plate by Ames test (reference value: 23 +/- 3); format: toxicity, organism-based; details: salmonella enterica subsp. enterica serovar typhimurium
Salmonella typhimurium [18] = experiment: Mutagenicity in Salmonella typhimurium TA98 assessed as number of revertants at 20 ug/plate by Ames test (reference value: 23 +/- 3); format: toxicity, organism-based; details: salmonella enterica subsp. enterica serovar typhimurium
Salmonella typhimurium [19] = experiment: Mutagenicity in Salmonella typhimurium TA98 assessed as number of revertants at 4 ug/plate by Ames test (reference value: 23 +/- 3); format: toxicity, organism-based; details: salmonella enterica subsp. enterica serovar typhimurium
Salmonella typhimurium [20] = experiment: Mutagenicity in Salmonella typhimurium TA1535 assessed as number of revertants at 4 ug/plate by Ames test (reference value: 10 +/- 3); format: toxicity, organism-based; details: salmonella enterica subsp. enterica serovar typhimurium
[21] = Lipophilicity of the compound using 95% methanol in water at 1 mg/ml by RT-TLC analysis; format: physicochemical; details: buffer; method in brief: as §1
Mus musculus [22] = experiment: Anticonvulsant activity in albino Carworth Farms No.1 mouse assessed as protection against maximal electroshock-induced seizures at 300 mg/kg, ip after 4 hrs; format: functional, organism-based; method in brief: as §4
Salmonella typhimurium [23] = experiment: Mutagenicity in Salmonella typhimurium TA1535 assessed as assessed as mutagenic index at 500 ug/plate by Ames test; format: toxicity, organism-based; details: salmonella enterica subsp. enterica serovar typhimurium
Mus musculus [24] = experiment: Anticonvulsant activity in albino Carworth Farms No.1 mouse assessed as protection against maximal electroshock-induced seizures at 300 mg/kg, ip after 0.5 hrs; format: functional, organism-based; method in brief: as §4
Salmonella typhimurium [25] = experiment: Mutagenicity in Salmonella typhimurium TA98 assessed as number of revertants at 500 ug/plate by Ames test (reference value: 23 +/- 3); format: toxicity, organism-based; details: salmonella enterica subsp. enterica serovar typhimurium
Mus musculus [26] = experiment: Anticonvulsant activity in albino Carworth Farms No.1 mouse assessed as protection against subcutaneous dosed pentetrazol-induced seizures at 100 mg/kg, ip after 4 hrs; format: functional, organism-based; method in brief: as §4
Mus musculus [27] = experiment: Neurotoxicity in albino Carworth Farms No.1 mouse at 100 mg/kg, ip after 4 hrs by rotarod test; format: toxicity, organism-based; details: in vivo; method in brief: as §2
Salmonella typhimurium [28] = experiment: Mutagenicity in Salmonella typhimurium TA100 assessed as mutagenic index at 20 ug/plate by Ames test; format: toxicity, organism-based; details: salmonella enterica subsp. enterica serovar typhimurium; method in brief: as §3
Salmonella typhimurium [29] = experiment: Mutagenicity in Salmonella typhimurium TA1535 assessed as number of revertants at 100 ug/plate by Ames test (reference value: 10 +/- 3); format: toxicity, organism-based; details: salmonella enterica subsp. enterica serovar typhimurium
[30] = Lipophilicity of the compound using 85% methanol in water at 1 mg/ml by RT-TLC analysis; format: physicochemical; details: buffer; method in brief: as §1
Salmonella typhimurium [31] = experiment: Mutagenicity in Salmonella typhimurium TA1535 assessed as number of revertants at 500 ug/plate by Ames test (reference value: 10 +/- 3); format: toxicity, organism-based; details: salmonella enterica subsp. enterica serovar typhimurium
Salmonella typhimurium [32] = experiment: Mutagenicity in Salmonella typhimurium TA100 assessed as number of revertants at 20 ug/plate by Ames test (reference value: 77 +/-4); format: toxicity, organism-based; details: salmonella enterica subsp. enterica serovar typhimurium; method in brief: as §5
Salmonella typhimurium [33] = experiment: Mutagenicity in Salmonella typhimurium TA100 assessed as assessed as mutagenic index at 1000 ug/plate by Ames test; format: toxicity, organism-based; details: salmonella enterica subsp. enterica serovar typhimurium; method in brief: as §3
Salmonella typhimurium [34] = experiment: Mutagenicity in Salmonella typhimurium TA100 assessed as number of revertants at 100 ug/plate by Ames test (reference value: 77 +/-4); format: toxicity, organism-based; details: salmonella enterica subsp. enterica serovar typhimurium; method in brief: as §5

| SMILES | Rm [1] | Activity (Salmonella typhimurium [2]) | Activity (Mus musculus [3]) | Activity_index (Salmonella typhimurium [4]) | Activity (Mus musculus [5]) | Rm [6] | Activity (Mus musculus [7]) | Activity_index (Salmonella typhimurium [8]) | Activity (Mus musculus [9]) | Activity (Salmonella typhimurium [10]) | Rm [11] | Activity_index (Salmonella typhimurium [12]) | Activity_index (Salmonella typhimurium [13]) | Activity (Salmonella typhimurium [14]) | Activity (Mus musculus [15]) | Activity (Mus musculus [16]) | Activity (Salmonella typhimurium [17]) | Activity (Salmonella typhimurium [18]) | Activity (Salmonella typhimurium [19]) | Activity (Salmonella typhimurium [20]) | also measured |
| --- | --- | --- | --- | --- | --- | --- | --- | --- | --- | --- | --- | --- | --- | --- | --- | --- | --- | --- | --- | --- | --- |
| O=C(/C=C/c1ccccc1)N[C@H]1CCCC[C@@H]1O (racemic) | -0.43 | 20 | Toxic | 0.5 | inactive | -0.09 | Toxic | 0.9 | inactive | 14 | 2.054 | 0.9 | 0.6 | 71 | Non-toxic | inactive | 18 | 21 | 22 | 5 | Rm [21]: -0.52; Activity (Mus musculus [22]): inactive; Activity_index (Salmonella typhimurium [23]): 0.7; Activity (Mus musculus [24]): inactive; Activity (Salmonella typhimurium [25]): 19; Activity (Mus musculus [26]): inactive; Activity (Mus musculus [27]): Non-toxic; Activity_index (Salmonella typhimurium [28]): 1; Activity (Salmonella typhimurium [29]): 6; Rm [30]: -0.18; Activity (Salmonella typhimurium [31]): 7; Activity (Salmonella typhimurium [32]): 79; Activity_index (Salmonella typhimurium [33]): 0.9; Activity (Salmonella typhimurium [34]): 72 |
| CCC(CO)NC(=O)/C=C/c1ccccc1 (racemic) | -0.55 | 22 | Non-toxic | 1.1 | inactive | -0.19 | Non-toxic | 0.8 | inactive | 5 | 2.093 | 0.9 | 1.3 | 68 | Non-toxic | inactive | 19 | 24 | 21 | 11 | Rm [21]: -0.66; Activity (Mus musculus [22]): inactive; Activity_index (Salmonella typhimurium [23]): 1.3; Activity (Mus musculus [24]): Active; Activity (Salmonella typhimurium [25]): 21; Activity (Mus musculus [26]): inactive; Activity (Mus musculus [27]): Non-toxic; Activity_index (Salmonella typhimurium [28]): 0.8; Activity (Salmonella typhimurium [29]): 14; Rm [30]: -0.29; Activity (Salmonella typhimurium [31]): 13; Activity (Salmonella typhimurium [32]): 62; Activity_index (Salmonella typhimurium [33]): 0.8; Activity (Salmonella typhimurium [34]): 64 |
| CC(C)C(CO)NC(=O)/C=C/c1ccccc1 (racemic) | -0.45 | 19 | Non-toxic | 0.5 | inactive | -0.1 | Non-toxic | 1 | inactive | 6 | 2.219 | 1.1 | 0.7 | 83 | Non-toxic | inactive | 15 | 19 | 20 | 5 | Rm [21]: -0.63; Activity (Mus musculus [22]): Active; Activity_index (Salmonella typhimurium [23]): 0.7; Activity (Mus musculus [24]): Active; Activity (Salmonella typhimurium [25]): 16; Activity (Mus musculus [26]): inactive; Activity (Mus musculus [27]): Non-toxic; Activity_index (Salmonella typhimurium [28]): 1; Activity (Salmonella typhimurium [29]): 6; Rm [30]: -0.16; Activity (Salmonella typhimurium [31]): 7; Activity (Salmonella typhimurium [32]): 75; Activity_index (Salmonella typhimurium [33]): 1; Activity (Salmonella typhimurium [34]): 80 |
